According to ChEMBL document CHEMBL1152867, “Targeting QseC signaling and virulence for antibiotic development” (Science, 2008):
Calls of active or inactive are those of the source. The rule behind the calls is not given here.

Assays:
[1] = tested on: Mus musculus; experiment: Toxicity in CD1 mouse assessed as WBC counts at 20 mg/kg, po administered daily once for 5 days measured 3 days after final dose; assay type: organism-based; design: dose 20 mg/kg, route oral; details: in vivo, 72 h
[2] = tested on: Escherichia coli; experiment: Inhibition of AI3-induced Qsec-dependent virulence gene stx2A expression in Escherichia coli at 5 pM by quantitative real-time PCR; assay type: functional, organism-based
[3] = tested on: Salmonella typhimurium; experiment: Antibacterial activity against Salmonella Typhimurium SL1344 infected in 129x1/SvJ mouse assessed as survival at 20 mg/kg, po administered 3 hrs pre and 3 hrs post-bacterial challenge measured after 24 hrs; assay type: functional
In short: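 Female 129x1/SvJ mice, 7–9 weeks old, were infected intraperitoneally with 10^8 cfu S. typhimurium SL1344. The test agent was given orally at 20 mg/kg in 5% DMSO/23% PEG400/70% Na bicarbonate pH 9/2% Tween 80, 3 h before and 3 h after infection. Controls were drug alone and infection alone. Groups of 10 mice were used and the experiment was repeated twice. Morbidity and death were recorded daily, and survivors were euthanized at day 12.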

[4] = Terminal half life in CD1 mouse at 20 mg/kg, iv administered as bolus dose; assay type: ADME, organism-based; design: dose 20 mg/kg, route intravenous; details: in vivo, read-out: beta t1/2
In short: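 Groups of three were bled terminally by cardiac puncture at set times. Plasma was acetonitrile-precipitated with internal standard and quantified by electrospray LC/MS/MS against a plasma standard curve (10-1000 ng/ml). Noncompartmental analysis was used.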

[5] = tested on: Escherichia coli; experiment: Inhibition of AI3-induced Qsec-dependent virulence gene eae expression in Escherichia coli at 5 pM by quantitative real-time PCR; assay type: functional, organism-based
[6] = tested on: Mus musculus; experiment: Toxicity in CD1 mouse assessed as change in brain weight at 20 mg/kg, po administered daily once for 5 days measured 3 days after final dose; assay type: organism-based; design: dose 20 mg/kg, route oral; details: in vivo
In short: (§1)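 Female CD-1 mice (~22 g), three per group, given 20 mg/kg by oral gavage once daily for 5 days. Vehicle-only mice served as controls. Animals were weighed and observed daily. Three days after the last dose they were weighed and sacrificed. Blood was taken for chemistry and complete blood counts, and organs were weighed.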

[7] = tested on: Mus musculus; experiment: Toxicity in CD1 mouse assessed as hematocrit content at 20 mg/kg, po administered daily once for 5 days measured 3 days after final dose; assay type: organism-based; design: dose 20 mg/kg, route oral; details: in vivo, 72 h; in short: as §1
[8] = tested on: Salmonella typhimurium; experiment: Inhibition of norepinephrine-induced virulence gene sifA expression in Salmonella Typhimurium at 5 pM; assay type: functional, organism-based; details: Salmonella enterica subsp. enterica serovar Typhimurium
[9] = tested on: Escherichia coli; experiment: Bactericidal activity against Escherichia coli 8624 at 1 uM; assay type: functional, organism-based
[10] = tested on: Mus musculus; experiment: Toxicity in CD1 mouse assessed as mean corpuscular hemoglobin at 20 mg/kg, po administered daily once for 5 days measured 3 days after final dose; assay type: organism-based; design: dose 20 mg/kg, route oral; details: in vivo, 72 h; in short: as §1
[11] = tested on: Mus musculus; experiment: Toxicity in CD1 mouse assessed as red cell distribution width at 20 mg/kg, po administered daily once for 5 days measured 3 days after final dose; assay type: organism-based; design: dose 20 mg/kg, route oral; details: in vivo, 72 h; in short: as §1
[12] = tested on: Mus musculus; experiment: Toxicity in CD1 mouse assessed as lymphocyte counts at 20 mg/kg, po administered daily once for 5 days measured 3 days after final dose; assay type: organism-based; design: dose 20 mg/kg, route oral; details: in vivo, 72 h; in short: as §1
[13] = tested on: Escherichia coli; experiment: Antibacterial activity against Escherichia coli infected in New Zealand white rabbit assessed as inhibition of bacterial colonization in ileum at 20 mg/kg pretreated before 3 hrs of bacterial challenge; assay type: functional, organism-based; design: dose 20 mg/kg
[14] = tested on: Escherichia coli; experiment: Bactericidal activity against Escherichia coli 8624 at 1 uM in presence of epinephrine; assay type: functional, organism-based
[15] = tested on: Escherichia coli; experiment: Inhibition of epinephrine-induced EspA protein secretion in Escherichia coli 8624 at 5 nM by Western blot; assay type: functional, organism-based
In short: (§2)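 Secreted proteins in cell-free supernatant were TCA-precipitated and immunoblotted with rabbit polyclonal anti-EspA and anti-EspB, with ECL detection.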

[16] = tested on: Mus musculus; experiment: Toxicity in CD1 mouse assessed as alanine transferase levels at 20 mg/kg, po administered daily once for 5 days measured 3 days after final dose; assay type: organism-based; design: dose 20 mg/kg, route oral; details: in vivo, 72 h
[17] = tested on: Mus musculus; experiment: Toxicity in CD1 mouse assessed as phosphate levels at 20 mg/kg, po administered daily once for 5 days measured 3 days after final dose; assay type: organism-based; design: dose 20 mg/kg, route oral; details: in vivo, 72 h; in short: as §1
[18] = tested on: Mus musculus; experiment: Toxicity in CD1 mouse assessed as eosinophil counts at 20 mg/kg, po administered daily once for 5 days measured 3 days after final dose; assay type: organism-based; design: dose 20 mg/kg, route oral; details: in vivo, 72 h; in short: as §1
[19] = target: Beta-3 adrenergic receptor (Homo sapiens) (UniProt P13945); experiment: Effect on BRL-37344-induced human beta-3-adrenergic receptor activation expressed in HEK293 cells assessed as cAMP release at 5 uM; assay type: functional, cell-based
In short: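 HEK293 cells carried an EPAC-based cAMP BRET reporter. The agonist for β1 (exogenous) was 1 nM dobutamine, for β2 (endogenous) 100 nM terbutaline, and for β3 (exogenous) 10 nM BRL37344. Each agonist was given alone or with 5 μM compound. Live-cell cAMP was read as triplicate means, representative of 3 experiments.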

[20] = Oral bioavailability in CD1 mouse at 20 mg/kg; assay type: ADME, organism-based; details: in vivo
In short: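 Female CD-1 mice received 20 mg/kg either as an i.v. bolus or by oral gavage, in the same DMSO/PEG400/Tween 80/bicarbonate pH 9 vehicle. Plasma levels were measured by LC/MS/MS. Bioavailability = AUCoral/AUCiv × Doseiv/Doseoral, using noncompartmental AUCs.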

[21] = tested on: Francisella tularensis subsp. tularensis SCHU S4; experiment: Bacteriostatic activity against Francisella tularensis SCHU S4 at 1 uM; assay type: functional, organism-based
[22] = tested on: Escherichia coli; experiment: Inhibition of epinephrine-induced EspB protein secretion in Escherichia coli 8624 at 5 pM by Western blot; assay type: functional, organism-based; in short: as §2
[23] = tested on: Mus musculus; experiment: Toxicity in CD1 mouse assessed as cholesterol levels at 20 mg/kg, po administered daily once for 5 days measured 3 days after final dose; assay type: organism-based; design: dose 20 mg/kg, route oral; details: in vivo, 72 h; in short: as §1
[24] = tested on: Escherichia coli; experiment: Inhibition of epinephrine-induced EspB protein secretion in Escherichia coli 8624 at 5 nM by Western blot; assay type: functional, organism-based; in short: as §2
[25] = tested on: Mus musculus; experiment: Toxicity in CD1 mouse assessed as triglyceride levels at 20 mg/kg, po administered daily once for 5 days measured 3 days after final dose; assay type: organism-based; design: dose 20 mg/kg, route oral; details: in vivo, 72 h; in short: as §1
[26] = tested on: Mus musculus; experiment: Toxicity in CD1 mouse assessed as change in lung weight at 20 mg/kg, po administered daily once for 5 days measured 3 days after final dose; assay type: organism-based; design: dose 20 mg/kg, route oral; details: in vivo, 72 h; in short: as §1
[27] = tested on: Escherichia coli; experiment: Antibacterial activity against Escherichia coli infected in New Zealand white rabbit assessed as inhibition of bacterial colonization in cecum at 20 mg/kg administered 3 hrs post-bacterial challenge; assay type: functional, organism-based; design: dose 20 mg/kg; details: Caecum

Chain of Beta-3 adrenergic receptor (Homo sapiens) (P13945 whole entry, looked up): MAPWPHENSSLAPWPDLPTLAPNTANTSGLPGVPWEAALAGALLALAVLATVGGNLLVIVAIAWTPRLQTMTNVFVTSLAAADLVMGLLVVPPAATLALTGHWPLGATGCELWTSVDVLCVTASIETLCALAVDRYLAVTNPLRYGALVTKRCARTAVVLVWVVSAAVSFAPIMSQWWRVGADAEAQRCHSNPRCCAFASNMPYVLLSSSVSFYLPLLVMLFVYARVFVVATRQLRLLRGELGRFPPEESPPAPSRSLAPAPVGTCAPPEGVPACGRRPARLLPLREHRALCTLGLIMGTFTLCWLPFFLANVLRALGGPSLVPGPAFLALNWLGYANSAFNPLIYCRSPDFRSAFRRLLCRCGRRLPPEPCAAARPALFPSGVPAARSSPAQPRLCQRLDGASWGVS

## O=S(=O)(Nc1ccccc1)c1ccc(NC(=S)Nc2ccccc2)cc1
[1]
  Activity: 1.5 K/uL
[2]
  Activity: Active
[3]
  Activity: 80%
[4]
  half-life: 339 min
[5]
  Activity: Active
[6]
  Activity: Non-toxic
[7]
  Activity: 38.5%
[8]
  Activity: Active
[9]
  Activity: inactive
[10]
  Activity: 16.1 pg
[11]
  Activity: 17.6%
[12]
  Activity: 82%
[13]
  Activity: inactive
[14]
  Activity: inactive
[15]
  Activity: Active
[16]
  Activity: 31.7 U/L
[17]
  Activity: 11 mg/dL
[18]
  Activity: 0.7%
[19]
  Activity: inactive
[20]
  bioavailability: 69.3%
[21]
  Activity: inactive
[22]
  Activity: Active
[23]
  Activity: 122 mg/dL
[24]
  Activity: Active
[25]
  Activity: 99.3 mg/dL
[26]
  Activity: Non-toxic
[27]
  Activity: inactive
